{"source": "paper PMC10753549", "about": "(ACS Omega, 2023)", "key": {"ZIKV NS3 protease": {"tested_on": "ZIKV NS3 protease", "settings": "read-out: IC50 (viral protease); ref Pathak et al. (2020) [49]; cited from earlier work"}, "NS2B-NS3 protease": {"tested_on": "NS2B-NS3 protease", "settings": "NS2B-NS3 inhibitors; cited from earlier work"}, "[1]": {"tested_on": "brine shrimp (Artemia salina)", "experiment": "Brine shrimp lethality bioassay"}, "ZIKV": {"tested_on": "ZIKV", "settings": "read-out: EC50 (anti-ZIKV); in vitro assays; ref Pathak et al. (2020) [49]; cited from earlier work"}, "Zika virus strain MR766": {"tested_on": "Zika virus strain MR766", "experiment": "Anti-ZIKV viral immunofluorescence assay in Vero cells", "type": "cell-based, Zika virus (MR766 Africa lineage)", "summary_of_the_method": "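Vero cells kept in DMEM with 10% FBS, 1% penicillin/streptomycin and 2 mM L-glutamine. They were pretreated with test compound at ten concentrations, then infected with MR766 virus stock grown in C6/36 mosquito cells (5 μL inoculum per well). After 24 h the cells were fixed in 4% paraformaldehyde and read by immunofluorescence. Mycophenolic acid was the positive control. EC50 came from 10-point dose–response curves in triplicate. CC50 was measured in uninfected Vero cells, and SI = CC50/EC50.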"}, "[2]": {"experiment": "Cytotoxicity assay on Vero cells", "type": "cell-based", "settings": "African green monkey, virus-uninfected Vero cells, CC50 (50% cytotoxic concentration), 10-point dose–response curves in triplicate", "summary_of_the_method": "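Vero cells were grown in DMEM with 10% FBS, 1% penicillin/streptomycin and 2 mM L-glutamine. Virus-uninfected cells were exposed to test compound at ten concentrations. CC50 was calculated from the 10-point dose–response curves, run in triplicate.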"}}, "note": "Structures can show the parent of a compound that is named as a salt.", "data": [{"molecule": "COc1ccc2c(O[C@@H]3C[C@H]4C(=O)N[C@]5(C(=O)NS(=O)(=O)C6CC6)C[C@H]5/C=C\\CCCCN(C)C(=O)[C@@H]4C3)cc(-c3nc(C(C)C)cs3)nc2c1C", "note": "[simeprevir]", "values": [{"measurement": "IC50", "setting": "ZIKV NS3 protease", "value": 2.6, "unit": "µM"}]}, {"molecule": "Oc1cccc(-c2c3nc(c(-c4cccc(O)c4)c4ccc([nH]4)c(-c4cccc(O)c4)c4nc(c(-c5cccc(O)c5)c5ccc2[nH]5)CC4)C=C3)c1", "note": "[temoporfin]", "values": [{"measurement": "IC50", "setting": "NS2B-NS3 protease", "value": 1.1, "unit": "µM"}]}, {"molecule": "CN1[C@@H]2CC[C@H]1C[C@@H](OC(=O)C(CO)c1ccccc1)C2", "note": "(stereo partly shown) [Atropine SO4, Atropine sulfate monohydrate]", "values": [{"measurement": "nauplii mortality", "setting": "[1]; after 24 h", "value": "below 20%"}]}, {"molecule": "erythrosine B", "values": [{"measurement": "IC50", "setting": "NS2B-NS3 protease", "value": 1.7, "unit": "µM"}]}, {"molecule": "C=C[C@@H]1C[C@]1(NC(=O)[C@@H]1C[C@@H](Oc2ncc(OC)c3ccc(Cl)cc23)CN1C(=O)[C@@H](NC(=O)OC(C)(C)C)C(C)(C)C)C(=O)NS(=O)(=O)C1CC1", "note": "[asunaprevir]", "values": [{"measurement": "EC50", "setting": "ZIKV", "value": 4.7, "unit": "µM"}, {"measurement": "IC50", "setting": "ZIKV NS3 protease", "value": 6, "unit": "µM"}]}, {"molecule": "CC(C)C[C@H]1C(=O)N2CCC[C@H]2[C@]2(O)O[C@](NC(=O)[C@@H]3C=C4c5cccc6[nH]c(Br)c(c56)C[C@H]4N(C)C3)(C(C)C)C(=O)N12", "note": "[bromocriptine]", "values": [{"measurement": "IC50", "setting": "NS2B-NS3 protease", "value": 21.6, "unit": "µM"}]}, {"molecule": "COc1c(C)c2c(c(O)c1C/C=C(\\C)CCC(=O)O)C(=O)OC2", "note": "[MPA, mycophenolic acid]", "values": [{"measurement": "SI: Selectivity index (CC50/EC50)", "setting": "Zika virus strain MR766; ZIKV MR766 / Vero cells", "value": ">1063"}, {"measurement": "EC50", "setting": "Zika virus strain MR766; Zika virus, Vero, 24 h, read-out: EC50 (median effective concentration)", "value": 0.94, "unit": "µM"}, {"measurement": "CC50", "setting": "[2]", "value": "> 1000", "unit": "µM"}]}, {"molecule": "COc1ccc2cc3[n+](cc2c1OC)CCc1cc2c(cc1-3)OCO2", "note": "[Berberine chloride, berberine chloride]", "values": [{"measurement": "nauplii mortality", "setting": "[1]; at 125 μg/mL, 24 h", "value": "all the nauplii were dead"}, {"measurement": "LD50 (median lethal dose)", "setting": "[1]; brine shrimp nauplii, 24 h, probit analysis of 6-point dose (16–500 μg/mL)", "value": 27.0, "unit": "µg/mL"}]}, {"molecule": "CO[C@@H]1[C@@H](OC(N)=O)[C@@H](O)[C@H](Oc2ccc3c(O)c(NC(=O)c4ccc(O)c(CC=C(C)C)c4)c(=O)oc3c2C)OC1(C)C", "note": "[novobiocin]", "values": [{"measurement": "IC50", "setting": "NS2B-NS3 protease", "value": 14.2, "unit": "µM"}]}]}
